Here are results for 11 molecules from ChEMBL document CHEMBL2086233, “D-proline-based peptidomimetic inhibitors of anthrax lethal factor” (Eur J Med Chem, 2012).

The target in assay [1] is T1, Lethal factor (Bacillus anthracis) (UniProt P15917).
T1 sequence (whole entry): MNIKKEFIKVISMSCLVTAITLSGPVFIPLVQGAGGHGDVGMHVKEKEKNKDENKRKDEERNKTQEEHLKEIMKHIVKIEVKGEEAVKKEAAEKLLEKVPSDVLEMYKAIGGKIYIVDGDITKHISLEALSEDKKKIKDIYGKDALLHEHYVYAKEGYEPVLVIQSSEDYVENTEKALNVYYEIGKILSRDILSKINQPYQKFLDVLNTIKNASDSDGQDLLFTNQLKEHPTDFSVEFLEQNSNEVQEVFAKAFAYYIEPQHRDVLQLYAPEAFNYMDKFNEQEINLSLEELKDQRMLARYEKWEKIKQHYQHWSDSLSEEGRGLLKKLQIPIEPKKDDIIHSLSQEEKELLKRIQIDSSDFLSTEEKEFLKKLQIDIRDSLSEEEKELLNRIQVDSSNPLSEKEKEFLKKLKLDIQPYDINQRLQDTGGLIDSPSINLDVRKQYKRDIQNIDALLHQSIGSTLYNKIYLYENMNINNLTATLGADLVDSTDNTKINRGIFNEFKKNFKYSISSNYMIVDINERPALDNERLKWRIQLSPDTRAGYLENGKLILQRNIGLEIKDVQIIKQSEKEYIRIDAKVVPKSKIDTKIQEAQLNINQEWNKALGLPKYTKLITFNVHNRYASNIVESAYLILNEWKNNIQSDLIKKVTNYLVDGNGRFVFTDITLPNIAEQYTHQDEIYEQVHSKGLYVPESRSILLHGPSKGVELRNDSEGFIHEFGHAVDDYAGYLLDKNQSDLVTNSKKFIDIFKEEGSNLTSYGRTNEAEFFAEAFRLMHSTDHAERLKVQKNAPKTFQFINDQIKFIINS
Briefly: Inhibition of Bacillus anthracis lethal factor using protease substrate-2 assessed as release of p-nitroaniline at 10 uM measured for 10 mins by spectrophotometric assay. Summed up:
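Single fixed inhibitor concentration. A405 (p-nitroaniline release) followed 10 min after LF addition. % inhibition from initial velocity versus no-inhibitor control. Mean of three experiments.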

Another assay concerns the target T2, Lethal factor (Bacillus anthracis, UniProt P15917).
T2 sequence (P15917 whole entry): T1 sequence (whole entry)
As to the kind of experiment: Inhibition of Bacillus anthracis lethal factor using protease substrate-2 assessed as release of p-nitroaniline measured for 10 mins by spectrophotometric assay. Put shortly:
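10 nM LF with lethal factor protease substrate II (pNA-tagged peptide) in 250 mM Na2HPO4, 150 mM NaCl, pH 7.4, 25 °C. A405 followed 10 min after enzyme addition. Inhibitor at five concentrations starting at 500 nM. IC50 by non-linear regression of the dose-response data. Experiments repeated twice.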

In the case of `O=C(N[C@H]1C[C@H](C(=O)NO)N(S(=O)(=O)c2ccc(Cl)c(Cl)c2)C1)c1cccs1`, the inhibition in assay [1] worked out at 46%.

On to `CCCCCCO[C@H]1CCN(S(=O)(=O)c2ccc(Cl)cc2)[C@H]1C(=O)NO`, for which the IC50 on Lethal factor is more than 10 µM.

As for `O=C(NO)[C@H]1C[C@H](OCc2ccccc2)CN1S(=O)(=O)c1ccc(Cl)c(Cl)c1`, the inhibition in assay [1] is 16%.

Turning to `O=C(NO)[C@H]1C[C@@H](OCc2ccccc2)CN1S(=O)(=O)c1ccc(Cl)c(Cl)c1`, the inhibition in assay [1] came out at 50%. The IC50 on Lethal factor worked out at 9.5 µM.

For the molecule `COc1ccc(C(=O)N[C@@H]2C[C@H](C(=O)NO)N(S(=O)(=O)c3ccc(Cl)c(Cl)c3)C2)c(OC)c1`, the inhibition in assay [1] worked out at 65%. The IC50 on Lethal factor amounted to 2.1 µM.

For `O=C(NO)[C@H]1C[C@@H](n2cc(-c3ccccc3)nn2)CN1S(=O)(=O)c1ccc(Cl)c(Cl)c1`, the inhibition in assay [1] is 8%.

Regarding `COc1ccc(C(=O)N[C@H]2C[C@H](C(=O)NO)N(S(=O)(=O)c3ccc(Cl)c(Cl)c3)C2)c(OC)c1`, in assay [1], the inhibition was determined as 11%.

`O=C(NO)[C@H]1[C@@H](OCc2ccccc2)CCN1S(=O)(=O)c1ccc(Cl)c(Cl)c1`: at Lethal factor, the IC50 stood at 1.4 µM.

Regarding `O=C(N[C@@H]1C[C@H](C(=O)NO)N(S(=O)(=O)c2ccc(Cl)c(Cl)c2)C1)c1cccs1`, the inhibition in assay [1] stood at 27%.

`O=C(NO)[C@H]1[C@@H](OCc2ccccc2)CCN1S(=O)(=O)c1ccc(Cl)cc1`: at Lethal factor, the IC50 worked out at 1.7 µM.

As for `O=C(/C=C/c1ccco1)N[C@H]1C[C@H](C(=O)NO)N(S(=O)(=O)c2ccc(Cl)c(Cl)c2)C1`, in assay [1], the inhibition turned out to be 22%.

The inhibition is how much of the control response was suppressed. Broadly, the IC50 is the midpoint of a concentration-inhibition curve.
